Measured values published in ChEMBL document CHEMBL1152539, “Synthesis and evaluation of bioactive naphthoquinones from the Brazilian medicinal plant, Tabebuia avellanedae” (Bioorg Med Chem, 2009).
Values after ≈ are worked out from the molar mass of the structure shown.

How the values were obtained:
[1] = tested on: Bacillus mycoides; assay: Antimicrobial activity against Bacillus mycoides ATCC 11778 after 24 hrs by broth dilution method; type: functional; conditions: ATCC 11778, 24 h
In short: (§1)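 Modified NCCLS broth dilution. A 50 µL aliquot of bacterial cells (10⁶/mL in 0.85% NaCl) was added to 1 mL Mueller-Hinton broth containing compound over a 0.1–100 range.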

[2] = tested on: MCF7; assay: Antiproliferative activity against human MCF7 cells after 72 hrs by trypan blue exclusion assay; type: functional, cell-based; conditions: MCF7, 72 h
In short: (§2)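 Cells were kept in DMEM with 10% fetal serum and exposed to four concentrations of compound for 72 h at 37 °C in humidified 5% CO₂. They were then stained with 0.25% trypan blue for 20 min, and viable cells were counted by light microscopy. IC₅₀ was derived from separate experiments run in triplicate.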

[3] = Antiproliferative activity against human Hs888Lu cells after 72 hrs by trypan blue exclusion assay; type: cell-based; in short: as §2
[4] = tested on: Raji; assay: Inhibition of 12-O-tetradecanoylphorbol-13-acetate-induced EBV-early antigen activation in human Raji cells assessed as EA induction at 500 molar ratio after 48 hrs by immunofluorescence technique relative to 12-O-tetradecanoylphorbol-13-acetate; type: cell-based; design: scale not given: the % may be the effect or the level left; conditions: human gammaherpesvirus 4
In short: (§3)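 Raji cells were incubated for 48 h at 37 °C in medium with n-butyric acid (4 mM), TPA (32 pmol) and graded amounts of test compound. Smears were stained for EBV-EA by indirect immunofluorescence, and positive cells were counted among at least 500 cells. Assays were run in triplicate. Activity was expressed relative to the n-butyric acid plus TPA control, set as 100%.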

[5] = tested on: Pseudomonas aeruginosa; assay: Antimicrobial activity against Pseudomonas aeruginosa NBRC13275 after 24 hrs by broth dilution method; type: functional; conditions: NBRC13275, 24 h; in short: as §1
[6] = tested on: Paecilomyces variotii; assay: Antimicrobial activity against Paecilomyces variotii NBRC4855 after 3-5 days by broth dilution method; conditions: NBRC4855, 3-5 days
[7] = Cytotoxicity against human Raji cells assessed as cell viability at 1000 molar ratio after 48 hrs by trypan blue staining; type: cell-based; conditions: read-out: Activity
In short: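 Raji cells were exposed for 48 h at 37 °C to n-butyric acid (4 mM), TPA (32 pmol) and test compound, as in the EBV-EA induction setup. Viability of the treated cells was then measured by trypan blue staining.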

[8] = tested on: Candida albicans; assay: Antimicrobial activity against Candida albicans NBRC1060 after 3-5 days by broth dilution method; conditions: NBRC1060, 3-5 days
[9] = tested on: Naganishia albida; assay: Antimicrobial activity against Cryptococcus albidus NBRC0378 after 3-5 days by broth dilution method; conditions: NBRC0378, 3-5 days
[10] = tested on: PC-3; assay: Antiproliferative activity against human PC3 cells after 72 hrs by trypan blue exclusion assay; type: functional, cell-based; conditions: PC-3, 72 h; in short: as §2
[11] = tested on: Raji; assay: Inhibition of 12-O-tetradecanoylphorbol-13-acetate-induced EBV-early antigen activation in human Raji cells assessed as EA induction at 10 molar ratio after 48 hrs by immunofluorescence technique relative to 12-O-tetradecanoylphorbol-13-acetate; type: cell-based; design: scale not given: the % may be the effect or the level left; conditions: human gammaherpesvirus 4; in short: as §3
[12] = Inhibition of 12-O-tetradecanoylphorbol-13-acetate-induced EBV-early antigen activation in human Raji cells after 48 hrs by immunofluorescence technique; type: cell-based, human gammaherpesvirus 4; in short: as §3
[13] = Antiproliferative activity against human SVCT-M12 cells after 72 hrs by trypan blue exclusion assay; type: cell-based; conditions: SVCT-M12, 72 h; in short: as §2
[14] = tested on: Staphylococcus aureus; assay: Antimicrobial activity against Staphylococcus aureus NBRC13276 after 24 hrs by broth dilution method; type: functional; conditions: NBRC13276, 24 h; in short: as §1
[15] = tested on: Bacillus subtilis; assay: Antimicrobial activity against Bacillus subtilis NBRC3134 after 24 hrs by broth dilution method; type: functional; conditions: NBRC3134, 24 h; in short: as §1
[16] = tested on: Salmonella enteritidis; assay: Antimicrobial activity against Salmonella enteritidis OPS10 after 24 hrs by broth dilution method; type: functional, Salmonella enterica subsp. enterica serovar Enteritidis; conditions: Salmonella enterica, OPS10, 24 h; in short: as §1
[17] = tested on: Raji; assay: Inhibition of 12-O-tetradecanoylphorbol-13-acetate-induced EBV-early antigen activation in human Raji cells assessed as EA induction at 1000 molar ratio after 48 hrs by immunofluorescence technique relative to 12-O-tetradecanoylphorbol-13-acetate; type: cell-based; conditions: human gammaherpesvirus 4; in short: as §3
[18] = tested on: Raji; assay: Inhibition of 12-O-tetradecanoylphorbol-13-acetate-induced EBV-early antigen activation in human Raji cells assessed as EA induction at 100 molar ratio after 48 hrs by immunofluorescence technique relative to 12-O-tetradecanoylphorbol-13-acetate; type: cell-based; design: scale not given: the % may be the effect or the level left; conditions: human gammaherpesvirus 4; in short: as §3
[19] = tested on: Saccharomyces cerevisiae; assay: Antimicrobial activity against Saccharomyces cerevisiae NBRC10114 after 24 hrs by broth dilution method; type: functional; conditions: NBRC10114, 24 h
[20] = tested on: A549; assay: Antiproliferative activity against human A549 cells after 72 hrs by trypan blue exclusion assay; type: functional, cell-based; conditions: A549, 72 h; in short: as §2
[21] = tested on: Aspergillus fumigatus; assay: Antimicrobial activity against Aspergillus fumigatus NBRC4400 after 3-5 days by broth dilution method; conditions: NBRC4400, 3-5 days
[22] = tested on: Penicillium expansum; assay: Antimicrobial activity against Penicillium expansum NBRC8800 after 3-5 days by broth dilution method; conditions: NBRC8800, 3-5 days
[23] = tested on: Escherichia coli; assay: Antimicrobial activity against Escherichia coli ATCC 11775 after 24 hrs by broth dilution method; type: functional; conditions: ATCC 11775, 24 h; in short: as §1
[24] = Anticancer activity against DMBA/TPA-induced skin cancer in mouse assessed as incidence of papilloma at 85 nmol administered before TPA challenge measured after 10 weeks; type: functional
In short: (§4)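 Mouse two-stage skin model: DMBA 390 nmol in 0.1 mL acetone applied topically by pipet. One week later, the same skin site was painted with test compound (85 nmol in acetone) or acetone alone, 60 min before TPA (1.7 nmol). Tumor response was scored as the average number of papillomas per mouse and the percentage of mice bearing papillomas.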

[25] = tested on: Naganishia albida; assay: Antimicrobial activity against Cryptococcus albidus NBRC0378 after 24 hrs by broth dilution method; type: functional; conditions: NBRC0378, 24 h
[26] = tested on: Hepatocyte; assay: Antiproliferative activity against human hepatocytes after 72 hrs by trypan blue exclusion assay; type: cell-based; in short: as §2
[27] = Anticancer activity against DMBA/TPA-induced skin cancer in mouse assessed as incidence of papilloma at 85 nmol administered before TPA challenge measured after 20 weeks; type: functional; in short: as §4
[28] = Antiproliferative activity against human skin fibroblast after 72 hrs by trypan blue exclusion assay; type: cell-based; in short: as §2
[29] = Anticancer activity against DMBA/TPA-induced skin cancer in mouse assessed as incidence of papilloma at 85 nmol administered before TPA challenge measured after 15 weeks; type: functional; in short: as §4
[30] = Anticancer activity against DMBA/TPA-induced skin cancer in mouse assessed as number of papillomas per mouse at 85 nmol administered before TPA challenge measured after 20 weeks; type: functional; in short: as §4
[31] = tested on: Saccharomyces cerevisiae; assay: Antimicrobial activity against Saccharomyces cerevisiae NBRC10114 after 3-5 days by broth dilution method; conditions: NBRC10114, 3-5 days
[32] = tested on: Aspergillus fumigatus; assay: Antimicrobial activity against Aspergillus fumigatus NBRC4400 after 24 hrs by broth dilution method; type: functional; conditions: NBRC4400, 24 h
[33] = tested on: Paecilomyces variotii; assay: Antimicrobial activity against Paecilomyces variotii NBRC4855 after 24 hrs by broth dilution method; type: functional; conditions: NBRC4855, 24 h
[34] = tested on: Candida albicans; assay: Antimicrobial activity against Candida albicans NBRC1060 after 24 hrs by broth dilution method; type: functional; conditions: NBRC1060, 24 h
[35] = tested on: Penicillium expansum; assay: Antimicrobial activity against Penicillium expansum NBRC8800 after 24 hrs by broth dilution method; type: functional; conditions: NBRC8800, 24 h
[36] = Cytotoxicity against human Raji cells assessed as cell viability at 500 molar ratio after 48 hrs by trypan blue staining; type: cell-based; conditions: read-out: Activity
In short: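 Raji cells incubated 48 h at 37 °C in medium containing n-butyric acid (4 mM), TPA (32 pmol) and various amounts of test compound, as part of the EBV-EA activation inhibition assay. Viability of the treated cells was then assayed by trypan blue staining.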

| Structure (SMILES) | MIC [1] [µg/mL] | IC50 [2] [µM] | EC50 [3] [µM] | Activity [4] [%] | MIC [5] [µg/mL] | MIC [6] [µg/mL] | viability at 48 h, 1000 molar ratio [7] [%] | MIC [8] [µg/mL] | IC50 [10] [µM] | Activity [11] [%] | IC50 [12] [mol ratio/32 pmol TPA] | EC50 [13] [µM] | MIC [14] [µg/mL] | MIC [15] [µg/mL] | MIC [16] [µg/mL] | EA induction relative to TPA control [17] [%] | Activity [18] [%] | IC50 [20] [µM] | MIC [21] [µg/mL] | MIC [23] [µg/mL] | other results |
| --- | --- | --- | --- | --- | --- | --- | --- | --- | --- | --- | --- | --- | --- | --- | --- | --- | --- | --- | --- | --- | --- |
| C[C@H](O)c1cc2c(o1)C(=O)c1c(O)cccc1C2=O | 1.56 (≈ 6.04 µM) | 2.61 | 14.6 | 26.5 | > 100 | 50 (≈ 194 µM) | 60 | 25 (≈ 96.8 µM) | 1.57 | 80.5 | 271 | 14.6 | 6.25 (≈ 24.2 µM) | 1.56 (≈ 6.04 µM) | > 100 | 7.4 | 58.2 | 4.31 | 25 (≈ 96.8 µM) | > 100 | MIC [9]: 1.56 µg/mL (≈ 6.04 µM); MIC [19]: 3.13 µg/mL (≈ 12.1 µM); MIC [22]: 50 µg/mL (≈ 194 µM) |
| C[C@@H](O)c1cc2c(o1)C(=O)c1cccc(O)c1C2=O | 0.78 (≈ 3.02 µM) | – | – | 9.7 | > 100 | 25 (≈ 96.8 µM) | 70 | 25 (≈ 96.8 µM) | – | 59.4 | 38.9 | – | 3.13 (≈ 12.1 µM) | 0.78 (≈ 3.02 µM) | > 100 | 0 | 24.7 | – | 12.5 (≈ 48.4 µM) | > 100 | Activity [24]: 7%; MIC [25]: 1.56 µg/mL (≈ 6.04 µM); EC50 [26]: 29.8 µM; Activity [27]: 67%; EC50 [28]: 39.7 µM; Activity [29]: 47%; Activity [30]: 3.9; MIC [22]: 25 µg/mL (≈ 96.8 µM); MIC [31]: 3.13 µg/mL (≈ 12.1 µM) |
| C[C@H](O)c1cc2c(o1)C(=O)c1cccc(O)c1C2=O | 0.78 (≈ 3.02 µM) | 0.51 | 5.51 | 4.4 | > 100 | – | 60 | 25 (≈ 96.8 µM) | – | 50 | 33.2 | 3.36 | 3.13 (≈ 12.1 µM) | 0.78 (≈ 3.02 µM) | > 100 | 0 | 16.9 | 0.78 | – | > 100 | Activity [24]: 7%; MIC [25]: 1.56 µg/mL (≈ 6.04 µM); MIC [32]: 12.5 µg/mL (≈ 48.4 µM); EC50 [26]: 11.1 µM; Activity [27]: 67%; EC50 [28]: 11.1 µM; Activity [29]: 47%; Activity [30]: 3.9; MIC [33]: 25 µg/mL (≈ 96.8 µM); MIC [22]: 25 µg/mL (≈ 96.8 µM); MIC [31]: 3.13 µg/mL (≈ 12.1 µM) |
| COc1cc(/C=C/C(=O)CC(=O)/C=C/c2ccc(O)c(OC)c2)ccc1O [CURCUMIN] | – | – | – | 40.3 | – | – | – | – | – | 95.8 | 345 | – | – | – | – | 8.9 | 74.5 | – | – | – | – |
| CC(=O)c1cc2c(o1)C(=O)c1cccc(O)c1C2=O | 0.78 (≈ 3.04 µM) | 0.78 | 7.7 | 7.1 | > 100 | 100 (≈ 390 µM) | 60 | – | 0.84 | 56 | 37.2 | 7.7 | 1.56 (≈ 6.09 µM) | 1.56 (≈ 6.09 µM) | > 100 | 0 | 23.7 | 2 | 100 (≈ 390 µM) | > 100 | MIC [9]: 1.56 µg/mL (≈ 6.09 µM); MIC [34]: > 100 µg/mL; MIC [35]: 50 µg/mL (≈ 195 µM); MIC [31]: 1.56 µg/mL (≈ 6.09 µM) |
| CC(C)=CCC1=C(O)C(=O)c2ccccc2C1=O [LAPACHOL] | – | 10.2 | – | 32.8 | – | – | 50 | – | 1.97 | 86.6 | 311 | – | – | – | – | 8.9 | 65.2 | 4.78 | – | – | viability at 48 h, 500 molar ratio [36]: 60% |
